Data set [1] has as its system Escherichia coli. The experiment in a line: Antibacterial activity against Escherichia coli ATCC 25922 incubated for 24 hrs by broth microdilution method. In kind it is functional. The essentials: (§1)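 CLSI-based broth microdilution. Pure bacterial suspensions were set to 0.5 McFarland (about (1−2) × 10^8 CFU/mL) and diluted to a final inoculum of about 5 × 10^5 CFU/mL. Compounds were tested in 2-fold dilutions from 100 to 0.78 μM and incubated at 35 °C for 24 h. MIC was read as the lowest concentration with no growth visible to the unaided eye.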

Data set [2] concerns Escherichia coli. Description: Antibacterial activity against ESBL-producing Escherichia coli ATCC 35218 incubated for 24 hrs by broth microdilution method. In kind it is functional. In a few lines: as §1
(Dilution methods test growth across graded concentrations, often in twofold steps.)

The subject of data set [3] is Klebsiella pneumoniae. Description: Antibacterial activity against Klebsiella pneumoniae ATCC 700603 incubated for 24 hrs by broth microdilution method. In kind it is functional. The essentials: as §1
In data set [4] the test system is Klebsiella pneumoniae. Description: Antibacterial activity against carbapenem-resistant Klebsiella pneumoniae id-146/19 incubated for 24 hrs by broth microdilution method. In kind it is functional. The essentials: (§2)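 CLSI-based broth microdilution. Pure bacterial suspensions adjusted to 0.5 McFarland (about (1−2) × 10^8 CFU/mL), then diluted to a final inoculum of about 5 × 10^5 CFU/mL (5 × 10^4 CFU/well). Compounds were tested in 2-fold dilutions from 100 to 0.78 μM. Plates incubated 24 h at 35 °C. MIC was the lowest concentration with complete growth inhibition by unaided eye, reported in μM.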

The test system of data set [5] is Acinetobacter baumannii. Description: Antibacterial activity against Acinetobacter baumannii ATCC 19606 incubated for 24 hrs by broth microdilution method. In kind it is functional. The essentials:
as §1

Data set [6] concerns Acinetobacter baumannii. The experiment in a line: Antibacterial activity against carbapenem-resistant Acinetobacter baumannii id-261/16 incubated for 24 hrs by broth microdilution method. In kind it is functional. In a few lines:
as §2

The test system of data set [7] is Pseudomonas aeruginosa. The experiment in a line: Antibacterial activity against Pseudomonas aeruginosa ATCC 27853 incubated for 24 hrs by broth microdilution method. In kind it is functional. In a few lines: as §1
The subject of data set [8] is Pseudomonas aeruginosa. The experiment in a line: Antibacterial activity against carbapenem-resistant Pseudomonas aeruginosa S-6065/06 incubated for 24 hrs by broth microdilution method. In kind it is functional. The essentials:
as §2

Data set [9] deals with Enterococcus faecalis. Description: Antibacterial activity against Enterococcus faecalis ATCC 29212 incubated for 24 hrs by broth microdilution method. In kind it is functional. In a few lines:
as §1

In data set [10] the test system is Enterococcus faecalis. The experiment in a line: Antibacterial activity against vancomycin resistant Enterococcus faecalis ATCC 51299 incubated for 24 hrs by broth microdilution method. In kind it is functional. The essentials:
as §2

In data set [11] the test system is Staphylococcus aureus. The experiment in a line: Antibacterial activity against Staphylococcus aureus ATCC 25923 incubated for 24 hrs by broth microdilution method. In kind it is functional. In a few lines: as §2
For data set [12], the system named is Staphylococcus aureus. The experiment in a line: Antibacterial activity against oxacillin-resistant Staphylococcus aureus ATCC 33591 incubated for 24 hrs by broth microdilution method. In kind it is functional. In a few lines:
as §2

A short description of data set [13]: Hemolytic activity against BALB/c mouse erythrocyte at 100 uM measured after 2 hrs relative to control. In kind it is toxicity, cell-based. To be noted: erythrocytes, read-out: Activity. In a few lines:
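BALB/c mouse erythrocytes, as a 3% suspension in 1× PBS, were exposed to compound at 100 to 6.25 μM for 2 h at 24 °C. Hemolysis was read as supernatant optical density at 570 nm. Distilled water gave maximum hemolysis, and untreated erythrocytes served as the negative control.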

A further data set has as its system OVCAR3 (Homo sapiens). The experiment in a line: Cytotoxicity against human OVCAR3 cells assessed as inhibition of cell viability at 50 uM incubated for 72 hrs by MTT assay relative to control.

The values that follow come from ChEMBL document CHEMBL5120823, “Feature-Based Molecular Networking Discovery of Bromopyrrole Alkaloids from the Marine Sponge Agelas dispar” (J Nat Prod, 2022).

Values after ≈ are worked out from the molar mass of the structure shown.

A word on the MIC: it is the lowest concentration that inhibits growth of the organism. A higher MIC goes with a need for much substance. As for `Nc1nc([C@@H]2c3[nH]c(N)nc3C[C@H](CNC(=O)c3cc(Br)c[nH]3)[C@H]2CNC(=O)c2cc(Br)c[nH]2)c[nH]1`, the MIC in the data set on Escherichia coli [1] is 100 µM (≈ 62 µg/mL); with Escherichia coli [2] it was 100 µM (≈ 62 µg/mL); against Klebsiella pneumoniae [3] it was > 100 µM; in the data set on Klebsiella pneumoniae [4], > 100 µM; in the data set with Acinetobacter baumannii [5] it was > 100 µM; with Acinetobacter baumannii [6], > 100 µM. For the same compound, the MIC in the data set on Pseudomonas aeruginosa [7] was 50 µM (≈ 31 µg/mL); against Pseudomonas aeruginosa [8] it was > 100 µM; in the data set on Enterococcus faecalis [9], > 100 µM; against Enterococcus faecalis [10], > 100 µM; with Staphylococcus aureus [11] it was > 100 µM; in the data set with Staphylococcus aureus [12], > 100 µM. Besides, the hemolysis at 2 h, 100 µM in [13] worked out at 2.3%. Besides, the Activity in the data set on OVCAR3 (Homo sapiens) is given as 50%.
In the case of `Nc1nc([C@@H]2c3nc(N)[nH]c3C[C@H](CNC(=O)c3cc(Br)c(Br)[nH]3)[C@H]2CNC(=O)c2cc(Br)c(Br)[nH]2)c[nH]1`, the MIC against Escherichia coli [1] turned out to be 12.5 µM (≈ 9.73 µg/mL); with Escherichia coli [2], 12.5 µM (≈ 9.73 µg/mL); against Klebsiella pneumoniae [3] it was 12.5 µM (≈ 9.73 µg/mL); in the data set on Klebsiella pneumoniae [4], 25 µM (≈ 19.5 µg/mL); in the data set with Acinetobacter baumannii [5] it was 100 µM (≈ 77.8 µg/mL); in the data set on Acinetobacter baumannii [6] it was 100 µM (≈ 77.8 µg/mL). In addition, the MIC worked out at 25 µM (≈ 19.5 µg/mL) against Pseudomonas aeruginosa [7]; 25 µM (≈ 19.5 µg/mL) against Pseudomonas aeruginosa [8]; 6.2 µM (≈ 4.82 µg/mL) against Enterococcus faecalis [9]; 6.2 µM (≈ 4.82 µg/mL) with Enterococcus faecalis [10]; 6.2 µM (≈ 4.82 µg/mL) in the data set on Staphylococcus aureus [11]; 6.2 µM (≈ 4.82 µg/mL) in the data set with Staphylococcus aureus [12]. For the same compound, the hemolysis at 2 h, 100 µM in [13] was determined as 0.7%.
Take `Nc1nc([C@@H]2c3[nH]c(N)nc3C[C@H](CNC(=O)c3cc(Br)c[nH]3)[C@H]2CNC(=O)c2cc(Br)c(Br)[nH]2)c[nH]1` [BROMOAGELIFERIN]: the MIC against Escherichia coli [1] was 12.5 µM (≈ 8.74 µg/mL); in the data set with Escherichia coli [2], 25 µM (≈ 17.5 µg/mL); in the data set on Klebsiella pneumoniae [3], > 100 µM; against Klebsiella pneumoniae [4], > 100 µM; in the data set on Acinetobacter baumannii [5], > 100 µM; in the data set on Acinetobacter baumannii [6], 100 µM (≈ 69.9 µg/mL). Moreover, the MIC in the data set with Pseudomonas aeruginosa [7] is 12.5 µM (≈ 8.74 µg/mL); with Pseudomonas aeruginosa [8], 50 µM (≈ 35 µg/mL); against Enterococcus faecalis [9], > 100 µM; in the data set on Enterococcus faecalis [10] it was > 100 µM; in the data set with Staphylococcus aureus [11] it was 12.5 µM (≈ 8.74 µg/mL); in the data set on Staphylococcus aureus [12] it was 12.5 µM (≈ 8.74 µg/mL). In data set [13], the hemolysis at 2 h, 100 µM was 1.5%.
